Marks after values point to notes of the source that are not given here.
System: patients with advanced solid tumors or non-Hodgkin's lymphoma
Test: Phase I dose-escalation study: safety, tolerability, MTD, adverse events
Format: in vivo, human
How it was run: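 Adults with advanced solid tumours (plus NHL and type 2 diabetic expansion cohorts) received a 1-h IV infusion on days 1, 8 and 15 of 28-day cycles over 0.1–1.2 mg/kg. Accelerated titration escalated the dose by 100% per cohort. MTD was the highest dose given to six patients with ≤1 DLT. Fasting was 8 h pre- and 3 h post-start on cycle 1 day 1. AEs were assessed at planned times each cycle and at follow-up.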

[1] = diabetic expansion, 0.4 mg/kg, n=6
[2] = solid tumors expansion, 0.8 mg/kg, n=25

COc1c(OCCCN2CCOCC2)ccc2c1N=C(NC(=O)c1cnc(N)nc1)N1CCN=C21 [copanlisib, Copanlisib]
Drug-related hyperglycemia, grade 3 (cohort 4, 0.8 mg/kg, n=7): 4 (57) n (%) | Drug-related hypertension, all grades (cohort 4, 0.8 mg/kg, n=7): 1 (14) n (%) | Drug-related hypertension, grade 3 (cohort 4, 0.8 mg/kg, n=7): 0 n (%) | Drug-related nausea, all grades (cohort 4, 0.8 mg/kg, n=7): 1 (14) n (%) | Drug-related nausea, grade 3 (cohort 4, 0.8 mg/kg, n=7): 0 n (%) | Drug-related oral cavity mucositis, all grades (cohort 4, 0.8 mg/kg, n=7): 0 n (%) | Drug-related oral cavity mucositis, grade 3 (cohort 4, 0.8 mg/kg, n=7): 0 n (%) | Drug-related rash/desquamation, all grades (cohort 4, 0.8 mg/kg, n=7): 0 n (%) | Drug-related rash/desquamation, grade 3 (cohort 4, 0.8 mg/kg, n=7): 0 n (%) | Drug-related vomiting, all grades (cohort 4, 0.8 mg/kg, n=7): 1 (14) n (%) | Drug-related vomiting, grade 3 (cohort 4, 0.8 mg/kg, n=7): 0 n (%) | Any drug-related AE (cohort 5, 1.2 mg/kg, n=3): 3 (100) n (%) | Drug-related AEs of grade 3 (cohort 5, 1.2 mg/kg, n=3): 2 (67) n (%) | Drug-related AEs of grade 4 (cohort 5, 1.2 mg/kg, n=3): 1 (33) n (%) | Drug-related diarrhea, all grades (cohort 5, 1.2 mg/kg, n=3): 0 n (%) | Drug-related diarrhea, grade 3 (cohort 5, 1.2 mg/kg, n=3): 0 n (%) | Drug-related fatigue, all grades (cohort 5, 1.2 mg/kg, n=3): 0 n (%) | Drug-related fatigue, grade 3 (cohort 5, 1.2 mg/kg, n=3): 0 n (%) | Drug-related hyperglycemia, all grades (cohort 5, 1.2 mg/kg, n=3): 3 (100) n (%) | Drug-related hyperglycemia, grade 3 (cohort 5, 1.2 mg/kg, n=3): 1 (33) n (%) | Drug-related hypertension, all grades (cohort 5, 1.2 mg/kg, n=3): 0 n (%) | Drug-related hypertension, grade 3 (cohort 5, 1.2 mg/kg, n=3): 0 n (%) | Drug-related nausea, all grades (cohort 5, 1.2 mg/kg, n=3): 1 (33) n (%) | Drug-related nausea, grade 3 (cohort 5, 1.2 mg/kg, n=3): 0 n (%) | Drug-related oral cavity mucositis, all grades (cohort 5, 1.2 mg/kg, n=3): 0 n (%) | Drug-related oral cavity mucositis, grade 3 (cohort 5, 1.2 mg/kg, n=3): 0 n (%) | Drug-related rash/desquamation, all grades (cohort 5, 1.2 mg/kg, n=3): 0 n (%) | Drug-related rash/desquamation, grade 3 (cohort 5, 1.2 mg/kg, n=3): 0 n (%) | Drug-related vomiting, all grades (cohort 5, 1.2 mg/kg, n=3): 1 (33) n (%) | Drug-related vomiting, grade 3 (cohort 5, 1.2 mg/kg, n=3): 0 n (%) | Any drug-related AE [1]: 5 (83) n (%) | Drug-related AEs of grade 3 [1]: 3 (50) n (%) | Drug-related AEs of grade 4 [1]: 0 n (%) | Drug-related diarrhea, all grades [1]: 1 (17) n (%) | Drug-related diarrhea, grade 3 [1]: 0 n (%) | Drug-related fatigue, all grades [1]: 0 n (%) | Drug-related fatigue, grade 3 [1]: 0 n (%) | Drug-related hyperglycemia, all grades [1]: 1 (17) n (%) | Drug-related hyperglycemia, grade 3 [1]: 1 (17) n (%) | Drug-related hypertension, all grades [1]: 2 (33) n (%) | Drug-related hypertension, grade 3 [1]: 2 (33) n (%) | Drug-related nausea, all grades [1]: 2 (33) n (%) | Drug-related nausea, grade 3 [1]: 0 n (%) | Drug-related oral cavity mucositis, all grades [1]: 0 n (%) | Drug-related oral cavity mucositis, grade 3 [1]: 0 n (%) | Drug-related rash/desquamation, all grades [1]: 1 (17) n (%) | Drug-related rash/desquamation, grade 3 [1]: 1 (17) n (%) | Drug-related vomiting, all grades [1]: 0 n (%) | Drug-related vomiting, grade 3 [1]: 0 n (%) | diabetic ketoacidosis (during the study): no patients | patients with elevated aminotransferase grade ≥3 (laboratory finding): five | patients who discontinued because of AEs (n=57): Four | hyperglycemia grade 4, regardless of causality (n=57, text): 2% | serious drug-related AEs (six of 57 patients): 11% | Any drug-related AE [2]: 20 (80) n (%) | Drug-related AEs of grade 3 [2]: 12 (48) n (%) | Drug-related AEs of grade 4 [2]: 0 n (%) | Drug-related diarrhea, all grades [2]: 2 (8) n (%) | Drug-related diarrhea, grade 3 [2]: 0 n (%) | Drug-related fatigue, all grades [2]: 2 (8) n (%) | Drug-related fatigue, grade 3 [2]: 0 n (%) | Drug-related hyperglycemia, all grades [2]: 15 (60) n (%) | Drug-related hyperglycemia, grade 3 [2]: 8 (32) n (%) | Drug-related hypertension, all grades [2]: 5 (20) n (%) | Drug-related hypertension, grade 3 [2]: 2 (8) n (%) | Drug-related nausea, all grades [2]: 7 (28) n (%) | Drug-related nausea, grade 3 [2]: 0 n (%) | Drug-related oral cavity mucositis, all grades [2]: 2 (8) n (%) | Drug-related oral cavity mucositis, grade 3 [2]: 0 n (%) | Drug-related rash/desquamation, all grades [2]: 6 (24) n (%) | Drug-related rash/desquamation, grade 3 [2]: 2 (8) n (%) | Drug-related vomiting, all grades [2]: 3 (12) n (%) | Drug-related vomiting, grade 3 [2]: 0 n (%) | Any drug-related AE (total, n=57): 49 (86) n (%) | Drug-related AEs of grade 3 (total, n=57): 29 (51) n (%) | Drug-related AEs of grade 4 (total, n=57): 2 (4)^b n (%) | Drug-related diarrhea, all grades (total, n=57): 9 (16) n (%) | Drug-related diarrhea, grade 3 (total, n=57): 1 (2) n (%) | Drug-related fatigue, all grades (total, n=57): 6 (11) n (%) | Drug-related fatigue, grade 3 (total, n=57): 0 n (%) | Drug-related hyperglycemia, all grades (total, n=57): 36 (63) n (%) | Drug-related hyperglycemia, grade 3 (total, n=57): 17 (30) n (%) | Drug-related hypertension, all grades (total, n=57): 12 (21) n (%) | Drug-related hypertension, grade 3 (total, n=57): 8 (14) n (%) | Drug-related nausea, all grades (total, n=57): 21 (37) n (%) | Drug-related nausea, grade 3 (total, n=57): 0 n (%) | Drug-related oral cavity mucositis, all grades (total, n=57): 6 (11) n (%) | Drug-related oral cavity mucositis, grade 3 (total, n=57): 0 n (%) | Drug-related rash/desquamation, all grades (total, n=57): 9 (16) n (%) | Drug-related rash/desquamation, grade 3 (total, n=57): 4 (7) n (%) | Drug-related vomiting, all grades (total, n=57): 7 (12) n (%) | Drug-related vomiting, grade 3 (total, n=57): 0 n (%) | patients with drug-related grade 4 AEs (two patients, three events): 4%
